Reference: paper PMC12393906 (Molecular Therapy, 2025)
One block for each molecule: values may come before it.

Key:
Recombinant human ERO1α = molecular target: T1, Recombinant human ERO1α (Homo sapiens, UniProt Q96HE7); test: fluorescence-based ERO1α activity assay; format: biochemical; details: 0.01–1 μM FAD
T1 sequence (Q96HE7 24-468): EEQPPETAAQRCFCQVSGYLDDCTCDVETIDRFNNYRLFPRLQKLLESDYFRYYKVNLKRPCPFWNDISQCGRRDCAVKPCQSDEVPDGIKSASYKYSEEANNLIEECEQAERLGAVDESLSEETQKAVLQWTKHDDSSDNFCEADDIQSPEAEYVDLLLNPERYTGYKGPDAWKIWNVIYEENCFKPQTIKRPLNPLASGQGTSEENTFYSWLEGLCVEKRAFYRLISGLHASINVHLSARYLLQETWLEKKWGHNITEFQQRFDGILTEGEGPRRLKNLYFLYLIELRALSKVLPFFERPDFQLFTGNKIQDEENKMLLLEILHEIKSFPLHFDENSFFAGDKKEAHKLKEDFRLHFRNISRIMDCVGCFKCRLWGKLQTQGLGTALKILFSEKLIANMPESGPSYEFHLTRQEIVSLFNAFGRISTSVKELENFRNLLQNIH

Mao-A = details: read-out: IC50 (Mao-A); cited from earlier work
[1] = test system: lysine-specific demethylase 1; details: cited from earlier work
ERO1α [2] = details: read-out: KD (ERO1α); cited from earlier work
ERO1α [3] = details: read-out: IC50 (ERO1α); cited from earlier work
C57BL/6 mice [4] = test: Tail bleeding time and hemoglobin content; format: in vivo, mouse; details: iv 5 μg/g BW
C57BL/6 mice [5] = test: FeCl3-induced carotid arterial thrombosis; format: in vivo, mouse; details: iv 5 μg/g BW; 7% or 10% FeCl3
How it was run: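 Male and female mice, 8–12 weeks, were anaesthetised with ip ketamine/xylazine. A 2 × 2 mm filter disc carrying 1.2 μL of 7 or 10% FeCl3 was placed on the carotid artery for 2 min. Flow was monitored by Doppler flow meter. TTO was the time from disc removal to stable occlusion (no flow for 5 min).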

effect of exogenous FAD on ERO1α activity (Recombinant human ERO1α): significantly increased ERO1α activity
Molecule: Cc1cc2nc3c(=O)[nH]c(=O)nc-3n(C[C@H](O)[C@H](O)[C@H](O)COP(=O)(O)OP(=O)(O)OC[C@H]3O[C@@H](n4cnc5c(N)ncnc54)[C@H](O)[C@@H]3O)c2cc1C [FAD, flavin adenine dinucleotide]

Molecule: CN(C)c1ccc(/C=C2\Oc3cc(O)ccc3C2=O)cc1 [Compound T151742]
IC50 (Mao-A): 1 µM | binding to lysine-specific demethylase 1 [1]: does not bind | Kd (ERO1α [2]): 31.4 µM | IC50 (ERO1α [3]): 8.7 µM

tail bleeding times and blood loss (C57BL/6 mice [4]): markedly increased both
Molecule: eptifibatide
time to occlusion (TTO) (C57BL/6 mice [5]): significantly prolonged TTO irrespective of the FeCl3 concentration
